Structures are written as SMILES. Calls of active or inactive are those of the source.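 How the source made its calls, unless noted: active means fluorescence slope after compound addition differing from the mean of all tested samples at 99.7% confidence, mostly higher but some lower; inactive means the rest.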

Assay [1] is described as follows: inhibitors of TNFa-induced NFkB p65 translocation, primary screen, imaging, HUVEC, MLSMR starter and 10KST1 sets (AID 438;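 active means inhibition above 20% together with a positive visual image hit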;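 further: compound added about 3h40 before a 20 min TNFalpha stimulation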;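 on inhibition: signal is the nuclear over cytoplasmic p65 intensity ratio per well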). The conditions noted are these: HUVEC TNFa-induced p65 nuclear translocation; cell count: measured here: nuclei count (cytotoxicity indicator), at 2.08 µM; inhibition: at 2 µM, stronger effect = higher value, 0% TNFa-plus-vehicle, 100% no-TNFa wells.
Assay [2] is described as follows: inhibitors of mutant huntingtin aggregation, primary screen, imaging, exon1htt(103Q)mCFP cells, high-content imaging (AID 483;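 active means visual image review flags a hit and inhibition of aggregation exceeds 20%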;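 further: compound exposure lasted 3 days before fixation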;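 on nuclei count: percent of the per-plate median nuclei count of sample wells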). The conditions noted are these: exon1htt(103Q)mCFP cell line, aggregate imaging, at 2 µM; inhibition of aggregation: stronger effect = higher value; nuclei count: measured here: cell count, toxicity.
Assay [3] in a line: inhibitors of E-selectin induction by TNFa, primary screen, imaging, HUVEC, immunofluorescence, MLSMR starter and 10KST1 sets (AID 487;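 active means visually confirmed hit in the image check and inhibition above 20%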;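 on inhibition: signal is fraction of cell area covered by stained E-selectin grains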;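 on nuclei count: 100% = median nuclei count of all wells on the same plate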). The following applies: HUVEC TNFalpha-induced E-selectin immunofluorescence imaging, at 2 µM; inhibition: stronger effect = higher value; nuclei count: measured here: cell number, toxicity.
For assay [4], the target named is Voltage-gated potassium channel subunit beta-2 (Rattus norvegicus) (UniProt P62483). Description: KvBeta enzyme negative modulators, primary screen, biochemical, NADPH fluorescence (AID 622;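 active means fluorescence slope higher than the sample average by over 3 SD, cut at about -0.22 in these data, passing the limit was not always enough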;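 further: slope of raw intensity against log time taken from 70 to 1610 s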). The conditions noted are these: recombinant KvBeta, 4-cyanobenzaldehyde reduction, at 10 µM, stronger effect = higher value.
Voltage-gated potassium channel subunit beta-2 (Rattus norvegicus), sequence (P62483 whole entry, looked up): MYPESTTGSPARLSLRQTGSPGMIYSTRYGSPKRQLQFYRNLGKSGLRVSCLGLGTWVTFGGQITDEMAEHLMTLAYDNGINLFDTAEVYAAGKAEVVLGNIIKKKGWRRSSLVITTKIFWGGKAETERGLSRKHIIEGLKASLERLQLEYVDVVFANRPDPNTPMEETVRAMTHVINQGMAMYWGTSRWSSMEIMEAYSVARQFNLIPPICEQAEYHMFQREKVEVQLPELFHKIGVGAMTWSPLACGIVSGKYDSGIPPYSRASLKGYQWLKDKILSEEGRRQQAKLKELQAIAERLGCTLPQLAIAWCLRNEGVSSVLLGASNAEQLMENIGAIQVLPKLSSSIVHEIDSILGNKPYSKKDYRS
Assay [5] has the same target. Description: KvBeta positive modulators, primary screen, biochemical, NADPH fluorescence (AID 623;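 active means NADPH fluorescence slope more negative than the mean of all samples by about 3 SD, 99.7% confidence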;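 further: fluorescence intensity change per second fitted from 20 to 320 s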). The following applies: Recombinant KvBeta, NADPH fluorescence decrease slope, 10 min; at 10 µM; stronger effect = lower value.
In assay [6] the target is Muscarinic acetylcholine receptor M4 (Homo sapiens) (UniProt P08173). Description: compounds altering M4/GIRK thallium flux, either direction, primary screen, M4 allosteric agonist project, cell-based, HEK293 M4/GIRK, BTC-AM (AID 625).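 Further: thallium influx through GIRK channels coupled to M4 in HEK293 cells with BTC-AM dye.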 The conditions noted are these: at 10 µM, actives lie on both sides. The gist of the method:
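Assay system: HEK293 cells with M4 receptor and GIRK channels / Controls: carbachol and DMSO controls / Schedule: 1 h dye loading, 2 min kinetic read / Technique: kinetic fluorescence with BTC-AM dye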

The nature of assay [7]: inhibitors of Sendai virus-induced IRF3 signaling, primary screen, TLR/RLR signaling modifier project, cell-based, Sendai virus stimulus, luciferase, 10K MLSCN set (AID 602276;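 active means inhibition at or above 50% at 10 µM; inactive means inhibition below 50%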;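 further: firefly luciferase from ISG56 promoter only with Renilla not read in this screen; 0% = Sendai virus plus DMSO and 100% = medium plus DMSO without virus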). The conditions noted are these: HEK293 RL24 IRF3 luciferase reporter, at 10 µM, stronger effect = higher value.
Assay [8] in a line: inhibitors of poly I:C-induced TLR3 signaling, primary screen, cell-based, poly I:C stimulus, luciferase, 10K MLSCN set (AID 602277;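 active means inhibition of the reporter signal at or above 50%; inactive means inhibition below 50%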). The following applies: HEK293-TLR3 RL24 IRF3 luciferase reporter, at 10 µM, stronger effect = higher value.

Muscarinic acetylcholine receptor M4 (Homo sapiens), sequence (P08173 whole entry, looked up): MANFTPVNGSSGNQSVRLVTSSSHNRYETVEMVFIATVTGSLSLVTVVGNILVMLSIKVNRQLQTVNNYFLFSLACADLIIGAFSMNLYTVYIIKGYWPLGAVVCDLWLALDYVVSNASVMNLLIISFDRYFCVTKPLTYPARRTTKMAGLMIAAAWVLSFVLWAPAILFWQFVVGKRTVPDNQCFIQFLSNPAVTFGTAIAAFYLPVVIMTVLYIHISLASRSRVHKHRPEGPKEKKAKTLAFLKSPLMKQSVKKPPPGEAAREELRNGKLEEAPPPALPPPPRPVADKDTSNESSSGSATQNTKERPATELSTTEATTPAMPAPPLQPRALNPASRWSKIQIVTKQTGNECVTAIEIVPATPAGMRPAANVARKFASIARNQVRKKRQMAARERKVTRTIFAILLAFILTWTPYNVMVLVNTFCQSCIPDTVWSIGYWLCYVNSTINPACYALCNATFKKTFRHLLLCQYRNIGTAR

Turning to `CCCn1c(=N)n(CC(=O)c2cccs2)c2ccccc21`, the cell count in assay [1] was 427. The inhibition in assay [1] is 3.8% (inactive); in assay [3], -47% (inactive); in assay [7], 2.39% (inactive); in assay [8] it was 3.66% (inactive). Further, the inhibition of aggregation in assay [2] was -0.8% (inactive). Further, the figures for the nuclei count in assay [2] and in assay [3] were 87.6% and 114%, respectively. Moreover, the fluorescence slope in assay [4] is -0.552 (inactive); in assay [6], 0.00423 (inactive). In addition, the NADPH fluorescence slope in assay [5] was -2.9e-05 (inactive).

On to `Cc1ccc(N2CC(C(=O)Nc3ccc4c(c3)OCO4)CC2=O)cc1` (centres undefined), for which, in assay [1], the cell count worked out at 556. Besides, the inhibition in assay [1] was -19.5% (inactive); in assay [3] it was -43.5% (inactive); in assay [7], 14.2% (inactive); in assay [8], 21.6% (inactive). Besides, the inhibition of aggregation in assay [2] was 18.6% (inactive). The nuclei count in assay [2] amounted to 110%; in assay [3] it was 120%. The fluorescence slope in assay [4] is -0.567 (inactive); in assay [6], 0.00603 (inactive). Also, in assay [5], the NADPH fluorescence slope was -4.3e-05 (inactive).

Regarding `Cc1noc(C)c1S(=O)(=O)N1CCC(C(=O)Nc2ccccn2)CC1`, the cell count in assay [1] was found to be 281. In addition, the inhibition in assay [1] was -5.2% (inactive); in assay [3], -46% (inactive); in assay [7] it was 13.8% (inactive); in assay [8], 21.1% (inactive). In addition, the inhibition of aggregation in assay [2] is -0.6% (inactive). For the same compound, the nuclei count stood at 96.1% in assay [2] and 128% in assay [3]. Moreover, the fluorescence slope was -0.404 (inactive) in assay [4] and 0.00606 (inactive) in assay [6]. For the same compound, in assay [5], the NADPH fluorescence slope was 3.5e-05 (inactive).

Consider `N#Cc1cnc(SCC(=O)Nc2ccccc2C(F)(F)F)nc1N`, for which, in assay [1], the cell count turned out to be 743. For the same compound, the inhibition in assay [1] was 2.2% (inactive); in assay [3], -205% (inactive); in assay [7], 14% (inactive); in assay [8], 22.7% (inactive). Moreover, the inhibition of aggregation in assay [2] was 15.1% (inactive). In addition, the nuclei count in assay [2] stood at 102%; in assay [3], 121%. For the same compound, the results for the fluorescence slope in assay [4] and in assay [6] were -0.371 (inactive) and 0.00496 (inactive), respectively. Besides, the NADPH fluorescence slope in assay [5] is 5.4e-05 (inactive).

For `CC(=O)Nc1ccc(S(=O)(=O)N2CCN(Cc3ccncc3)CC2)cc1`, the cell count in assay [1] stood at 679. In addition, the inhibition in assay [1] is -5.8% (inactive); in assay [3], -26.1% (inactive); in assay [7], 18.9% (inactive); in assay [8], 16.4% (inactive). For the same compound, in assay [2], the inhibition of aggregation was -14% (inactive). The nuclei count stood at 123% in assay [2] and 126% in assay [3]. Also, the fluorescence slope in assay [4] was -0.451 (inactive); in assay [6], 0.00451 (inactive). For the same compound, the NADPH fluorescence slope in assay [5] was -3.2e-05 (inactive).

In the case of `N/C(Cn1nnc(-c2ccccc2)n1)=N\O`, the cell count in assay [1] was determined as 707. Also, the inhibition in assay [1] is 5.4% (inactive); in assay [3], 12.5% (inactive); in assay [7] it was -16.8% (inactive); in assay [8], 89.1% (active). For the same compound, the inhibition of aggregation in assay [2] was -14.8% (inactive). Also, the nuclei count is 108% in assay [2] and 114% in assay [3]. Further, the fluorescence slope is -0.463 (inactive) in assay [4] and 0.00645 (inactive) in assay [6]. For the same compound, in assay [5], the NADPH fluorescence slope is 2.3e-05 (inactive).

Take `Cc1nc(C)c(C(=O)Nc2ccc(Oc3ccccc3)cc2)o1`: in assay [1], the cell count came out at 405. Moreover, the inhibition in assay [1] was 0.6% (inactive); in assay [3] it was -128% (inactive); in assay [7], -20.2% (inactive); in assay [8] it was -128% (inactive). Besides, the inhibition of aggregation in assay [2] was -26.8% (inactive). Besides, the figures for the nuclei count in assay [2] and in assay [3] were 105% and 119%, respectively. Besides, the fluorescence slope is -0.306 (inactive) in assay [4] and 0.00832 (inactive) in assay [6]. Further, the NADPH fluorescence slope in assay [5] is -2.3e-05 (inactive).

Consider `CCOC(=O)N1CCN(CC(=O)Nc2c(C(=O)OC)[nH]c3cccc(Cl)c23)CC1`, for which the cell count in assay [1] was 556. The inhibition in assay [1] is -15.5% (inactive); in assay [3], -23.3% (inactive); in assay [7], 20% (inactive); in assay [8] it was -2.65% (inactive). In assay [2], the inhibition of aggregation was -5.4% (inactive). Moreover, the figures for the nuclei count in assay [2] and in assay [3] were 96.1% and 94%, respectively. The fluorescence slope in assay [4] is -0.214 (inactive); in assay [6] it was 0.00534 (inactive). In addition, the NADPH fluorescence slope in assay [5] is -2.3e-05 (inactive).

On to `CC(C)(C)OC(=O)N1CC(O)CC1C(=O)OCC(=O)c1ccc(Cl)cc1` (centres undefined), for which the cell count in assay [1] is 445. Also, the inhibition was -7.4% (inactive) in assay [1], -22.9% (inactive) in assay [3], 8.08% (inactive) in assay [7] and 19.4% (inactive) in assay [8]. In addition, the inhibition of aggregation in assay [2] was 22.1% (inactive). The nuclei count is 105% in assay [2] and 103% in assay [3]. The fluorescence slope in assay [4] is -0.316 (inactive); in assay [6], 0.00558 (inactive). In addition, the NADPH fluorescence slope in assay [5] is -6e-05 (inactive).

On to `CC1=C(C#N)C(c2ccoc2)C(C(=O)OCc2ccccc2)=C(N)S1` (centres undefined), for which the cell count in assay [1] turned out to be 482. In addition, the inhibition in assay [1] was 1% (inactive); in assay [3], -90% (inactive); in assay [7], 9.67% (inactive); in assay [8] it was 11.7% (inactive). Besides, in assay [2], the inhibition of aggregation was -13.3% (inactive). The nuclei count in assay [2] worked out at 84.8%; in assay [3], 102%. Also, the fluorescence slope was -0.524 (inactive) in assay [4] and 0.0045 (inactive) in assay [6]. Also, in assay [5], the NADPH fluorescence slope is -0.000129 (inactive).

Regarding `Clc1ccccc1-c1nnc2sc(-c3ccccn3)nn12`, the cell count in assay [1] stood at 420. The inhibition is -4.1% (inactive) in assay [1], -102% (inactive) in assay [3], 14.6% (inactive) in assay [7] and 14.1% (inactive) in assay [8]. Also, the inhibition of aggregation in assay [2] is 24.3% (inactive). The nuclei count was determined as 84.8% in assay [2] and 118% in assay [3]. The fluorescence slope in assay [4] was -0.447 (inactive); in assay [6] it was 0.00382 (inactive). For the same compound, the NADPH fluorescence slope in assay [5] is -6.3e-05 (inactive).

Take `CC(C)=CC/C=C1\CCC(C(=O)O)C(C(=O)O)C1` (centres undefined): in assay [1], the cell count stood at 661. The inhibition is -6.8% (inactive) in assay [1], -30.8% (inactive) in assay [3], 15.6% (inactive) in assay [7] and 13.1% (inactive) in assay [8]. Also, the inhibition of aggregation in assay [2] was -3.8% (inactive). Also, the results for the nuclei count in assay [2] and in assay [3] were 116% and 100%, respectively. Also, the fluorescence slope is -0.52 (inactive) in assay [4] and 0.00515 (inactive) in assay [6]. The NADPH fluorescence slope in assay [5] was -1.4e-05 (inactive).

Turning to `Cc1cccc(NC(=O)CCn2ccnc2C)c1`, the cell count in assay [1] was 628. Moreover, the inhibition in assay [1] was 1.2% (inactive); in assay [3], -65.9% (inactive); in assay [7], 10.5% (inactive); in assay [8] it was 8.13% (inactive). For the same compound, the inhibition of aggregation in assay [2] was -6.6% (inactive). Also, the nuclei count in assay [2] was 96.8%; in assay [3] it was 93%. Also, the fluorescence slope was -0.574 (inactive) in assay [4] and 0.00688 (inactive) in assay [6]. The NADPH fluorescence slope in assay [5] was -5e-05 (inactive).

Consider `CCC1(CC)C(=O)C(C)(C)C(=O)OC1c1cccs1` (centres undefined), for which the cell count in assay [1] was determined as 750. In addition, the inhibition in assay [1] was -8.8% (inactive); in assay [3] it was -18.3% (inactive); in assay [7] it was 21.5% (inactive); in assay [8] it was 19.6% (inactive). Also, in assay [2], the inhibition of aggregation was 10.4% (inactive). Moreover, the nuclei count in assay [2] stood at 91.1%; in assay [3], 110%. The fluorescence slope is -0.454 (inactive) in assay [4] and 0.00495 (inactive) in assay [6]. In addition, the NADPH fluorescence slope in assay [5] is -4.2e-05 (inactive).

Values taken from PubChem BioAssay.
